Assay results as given in ChEMBL document CHEMBL3244072, “Synthesis and antiviral and enzymatic studies of certain 3-deazaguanines and their imidazolecarboxamide precursors” (J Med Chem, 1978).
Calls of active or inactive are those of the source.

What was measured:
Type in all cases: functional, organism-based
Microsporum canis = assay: Antimicrobial activity against Microsporum canis at 0.4 umol/mL by broth microdilution method
How it was run: (§1)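 Broth dilution in defined medium against clinical isolates of each organism.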

Candida albicans = assay: Antimicrobial activity against Candida albicans at 0.4 umol/mL by broth microdilution method; how it was run: as §1
[1] = system: Trichophyton mentagrophytes; assay: Antimicrobial activity against Trichophyton mentagrophytes at 0.4 umol/mL by broth microdilution method; how it was run: as §1
Staphylococcus aureus = assay: Antimicrobial activity against Staphylococcus aureus at 0.4 umol/mL by broth microdilution method; how it was run: as §1
Epidermophyton floccosum = assay: Antimicrobial activity against Epidermophyton floccosum at 0.4 umol/mL by broth microdilution method; how it was run: as §1
Pseudomonas aeruginosa = assay: Antimicrobial activity against Pseudomonas aeruginosa at 0.4 umol/mL by broth microdilution method; how it was run: as §1

Measured: Activity

N#CCc1c(C(N)=O)ncn1C1CCCCO1 (stereo not drawn)
inactive: all assays above

C1=COCCC1
inactive: all assays above

COC(=O)c1c(CC#N)ncn1[C@@H]1O[C@H](C)[C@@H](OC(C)=O)[C@H]1OC(C)=O
inactive: all assays above

CC(=O)Nc1cc2[nH]cnc2c(=O)[nH]1
inactive: all assays above

CN(C)/C=N/c1cc2c(ncn2[C@@H]2O[C@H](CO)[C@@H](O)[C@H]2O)c(=O)[nH]1
inactive: all assays above

C[C@H]1O[C@@H](n2cnc3cc(N)[nH]c(=O)c32)[C@H](O)[C@@H]1O
inactive: all assays above

CC(=O)OC[C@H]1O[C@@H](n2cnc(C(N)=O)c2CC#N)[C@H](OC(C)=O)[C@@H]1OC(C)=O
inactive: all assays above

CC(=O)Nc1cc2c(ncn2[C@@H]2O[C@H](COC(C)=O)[C@@H](OC(C)=O)[C@H]2OC(C)=O)c(=O)[nH]1
inactive: all assays above

COC(=O)c1c(CC#N)ncn1C1CCCCO1 (stereo not drawn)
inactive: all assays above

C[C@H]1O[C@@H](n2cnc(C(N)=O)c2CC#N)[C@H](O)[C@@H]1O
inactive: all assays above

CC(=O)O[C@@H]1O[C@H](C)[C@@H](OC(C)=O)[C@H]1OC(C)=O
inactive: all assays above

Nc1cc2c(ncn2C2CCCCO2)c(=O)[nH]1 (stereo not drawn)
inactive: all assays above

COC(=O)c1ncn([C@@H]2O[C@H](C)[C@@H](OC(C)=O)[C@H]2OC(C)=O)c1CC#N
inactive: all assays above
